The target in one series is T1, Adenosine receptor A2b (Homo sapiens, UniProt P29275).
T1 sequence (P29275 whole entry): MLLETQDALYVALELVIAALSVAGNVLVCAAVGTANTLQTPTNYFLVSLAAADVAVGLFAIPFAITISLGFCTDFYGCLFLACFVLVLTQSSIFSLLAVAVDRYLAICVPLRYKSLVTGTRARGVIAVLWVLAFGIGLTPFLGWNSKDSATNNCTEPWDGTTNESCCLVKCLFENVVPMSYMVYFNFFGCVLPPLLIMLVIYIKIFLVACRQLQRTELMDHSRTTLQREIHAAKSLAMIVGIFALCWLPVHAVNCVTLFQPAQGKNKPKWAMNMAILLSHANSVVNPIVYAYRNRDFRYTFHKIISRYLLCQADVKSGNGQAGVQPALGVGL
Briefly: Displacement of [3H]MRS-1754 from human adenosine A2B receptor expressed in HEK293 cell membranes after 90 mins. The gist of the method: (§1)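 Membranes from HEK-293 cells stably transfected with human receptor, pre-treated with adenosine deaminase. Radioligands: 1 nM [3H]DPCPX (A1), 1 nM [3H]ZM241385 (A2A), 1.6 nM [3H]MRS-1754 (A2B), 2 nM [3H]HEMADO (A3). Buffers: Tris pH 7.4 (A1, A2A, A3) or pH 6.5 (A2B), with ADA. Incubated 90 min at room temperature, then filtered. Nonspecific binding defined with 100 µM NECA. Ki from 8 concentrations run in triplicate.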
A general note: In a radioligand displacement assay an active substance lowers the binding of a labelled ligand.

Series [1] can be described thus: Metabolic stability in human liver microsomes assessed as parent compound remaining measured after 30 mins in presence of NADPH. It counts as ADME, microsome. To be noted: read-out: Stability. On the technique in general: Liver microsomes are vesicles of endoplasmic reticulum, rich in cytochrome P450 enzymes.
For series [2], the target named is T2, hERG (KCNH2) (Homo sapiens, UniProt Q12809). Briefly: Inhibition of human ERG at 5 uM relative to control.
T2 sequence (Q12809 whole entry): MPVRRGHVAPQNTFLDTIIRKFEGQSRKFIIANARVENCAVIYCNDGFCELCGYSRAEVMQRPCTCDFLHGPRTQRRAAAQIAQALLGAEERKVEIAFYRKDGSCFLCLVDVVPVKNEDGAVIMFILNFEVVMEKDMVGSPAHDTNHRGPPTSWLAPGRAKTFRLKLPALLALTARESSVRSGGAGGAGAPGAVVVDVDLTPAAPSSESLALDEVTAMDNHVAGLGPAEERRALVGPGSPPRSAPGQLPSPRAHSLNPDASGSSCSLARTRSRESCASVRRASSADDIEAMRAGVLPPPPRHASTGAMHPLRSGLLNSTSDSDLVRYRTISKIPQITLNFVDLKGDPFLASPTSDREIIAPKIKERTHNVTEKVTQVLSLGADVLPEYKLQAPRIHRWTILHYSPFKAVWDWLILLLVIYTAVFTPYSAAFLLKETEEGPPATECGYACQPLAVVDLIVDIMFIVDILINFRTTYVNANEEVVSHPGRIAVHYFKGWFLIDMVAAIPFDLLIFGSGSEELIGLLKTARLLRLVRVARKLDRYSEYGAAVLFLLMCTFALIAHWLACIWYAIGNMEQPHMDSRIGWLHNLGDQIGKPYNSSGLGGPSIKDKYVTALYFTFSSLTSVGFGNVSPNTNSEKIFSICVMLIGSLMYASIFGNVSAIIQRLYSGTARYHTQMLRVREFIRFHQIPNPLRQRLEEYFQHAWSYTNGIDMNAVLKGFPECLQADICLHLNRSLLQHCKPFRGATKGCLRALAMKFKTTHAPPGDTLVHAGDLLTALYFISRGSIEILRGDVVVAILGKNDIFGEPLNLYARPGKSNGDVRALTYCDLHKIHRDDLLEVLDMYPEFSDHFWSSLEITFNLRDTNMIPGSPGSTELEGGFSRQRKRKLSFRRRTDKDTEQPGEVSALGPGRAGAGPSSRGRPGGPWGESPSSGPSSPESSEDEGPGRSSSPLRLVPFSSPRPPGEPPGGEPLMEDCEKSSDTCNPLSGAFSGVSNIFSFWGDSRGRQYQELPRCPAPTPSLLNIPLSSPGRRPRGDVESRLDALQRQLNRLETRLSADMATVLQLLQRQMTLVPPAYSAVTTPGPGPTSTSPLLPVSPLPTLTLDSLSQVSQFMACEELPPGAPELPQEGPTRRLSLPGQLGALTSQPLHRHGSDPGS
Series [3] has as its target T2, hERG (KCNH2). The experiment in a line: Inhibition of human ERG at 25 uM relative to control.
For another series, the target named is CYP2C9 (Homo sapiens, UniProt P11712). The experiment in a line: Inhibition of CYP2C9 (unknown origin) at 5 uM relative to control. Format: ADME.
Chain of CYP2C9 (P11712 whole entry): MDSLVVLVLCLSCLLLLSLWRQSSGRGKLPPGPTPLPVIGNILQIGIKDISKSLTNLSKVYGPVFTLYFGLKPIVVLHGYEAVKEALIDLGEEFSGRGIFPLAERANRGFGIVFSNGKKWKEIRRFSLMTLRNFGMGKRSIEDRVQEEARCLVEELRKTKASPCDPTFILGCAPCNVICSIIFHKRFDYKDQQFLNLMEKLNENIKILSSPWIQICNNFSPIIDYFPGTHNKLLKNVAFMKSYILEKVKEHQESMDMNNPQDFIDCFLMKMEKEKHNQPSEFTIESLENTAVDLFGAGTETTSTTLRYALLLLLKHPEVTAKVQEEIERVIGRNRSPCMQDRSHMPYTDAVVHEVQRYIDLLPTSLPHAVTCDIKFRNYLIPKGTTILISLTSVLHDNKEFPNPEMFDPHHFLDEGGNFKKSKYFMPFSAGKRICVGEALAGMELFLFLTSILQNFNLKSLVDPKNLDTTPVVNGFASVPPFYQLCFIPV
Series [4] can be described thus: Protein binding in mouse plasma at 5 uM. Format: ADME, cell-free. The settings on record: read-out: PPB (converted).
The nature of series [5]: Cmax in Wistar rat at 5 mg/kg, po via gavage by LC-Ms/MS analysis. It counts as ADME, organism-based. Also noted: dose 5 mg/kg, route oral. To be noted: in vivo. The procedure, abridged:
(§2)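 Male Wistar rats (230 ± 15 g), fasted overnight with water available. IV dose of 3 mg/kg given by tail vein as a solution (0.6 mg/mL, 5 mL/kg). PO dose of 5 mg/kg given by gavage as a suspension. Blood was collected into K2EDTA at 0.008 (IV only) to 24 h and plasma was spun off. Samples were precipitated with acetonitrile and run on LC/MS/MS. Parameters came from non-compartmental analysis of individual animals, mean of n = 4.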

Series [6] can be described thus: Tmax in Wistar rat at 5 mg/kg, po via gavage by LC-Ms/MS analysis. It counts as ADME, organism-based. The settings on record: in vivo. The procedure, abridged:
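Male Wistar rats (230 ± 15 g), fasted overnight with water available. IV dosing at 3 mg/kg by tail vein as solution (0.6 mg/mL, 5 mL/kg). PO dosing at 5 mg/kg by oral gavage. Serial blood sampling into K2EDTA from 0.008 (IV only) to 24 h. Plasma precipitated with acetonitrile containing internal standard and analysed by LC/MS/MS. Non-compartmental parameters calculated per animal; values are means of n = 4.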

Series [7] is described as follows: AUC(0 to t) in Wistar rat at 5 mg/kg, po via gavage by LC-Ms/MS analysis. It counts as ADME, organism-based. The settings on record: in vivo. The procedure, abridged:
as §2

The nature of series [8]: Plasma concentration in Wistar rat at 5 mg/kg, po via gavage measured at 1 hr post dose by LC-Ms/MS analysis. It counts as ADME, organism-based. The procedure, abridged:
(§3)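 Male Wistar rats, fasted overnight and for 2 h after dosing, given an oral solution at 5 mg/kg (0.5 mg/mL). Vehicle: NMP 10% with Labrasol 30% or PEG-400 20%, in citrate buffer […]. Blood and brain were taken at discrete time points, n = 2 per time point. Brain was homogenized 1:2 in PBS. Samples were precipitated with acetonitrile and run on LC-MS/MS; LLOQ 10 ng/mL.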

The nature of series [9]: Plasma concentration in Wistar rat at 5 mg/kg, po via gavage measured at 2 hrs post dose by LC-Ms/MS analysis. It counts as ADME, organism-based. The gist of the method:
as §3

Series [10] is described as follows: Plasma concentration in Wistar rat at 5 mg/kg, po via gavage measured at 4 hrs post dose by LC-Ms/MS analysis. Format: ADME, organism-based. The gist of the method:
as §3

The nature of series [11]: Drug uptake in Wistar rat brain at 5 mg/kg, po via gavage measured at 1 hr post dose by LC-Ms/MS analysis. It counts as ADME, organism-based. To be noted: read-out: Drug uptake. The gist of the method: as §3
The nature of series [12]: Drug uptake in Wistar rat brain at 5 mg/kg, po via gavage measured at 2 hrs post dose by LC-Ms/MS analysis. Format: ADME, organism-based. To be noted: read-out: Drug uptake. The procedure, abridged:
as §3

Series [13] can be described thus: Drug uptake in Wistar rat brain at 5 mg/kg, po via gavage measured at 4 hrs post dose by LC-Ms/MS analysis. Format: ADME, organism-based. To be noted: read-out: Drug uptake. The procedure, abridged: as §3
Series [14] concerns the target T3, Adenosine receptor A2b (Homo sapiens) (UniProt P29275).
T3 sequence (whole entry): T1 sequence (P29275 whole entry)
Briefly: Displacement of [3H]MRS-1754 from human adenosine A2B receptor expressed in HEK293 cell membranes at 1 uM after 90 mins relative to control. The gist of the method:
as §1

The target of the next series is Adenosine receptor A2a (Homo sapiens, UniProt P29274). Briefly: Displacement of [3H]ZM241385 from human adenosine A2A receptor expressed in HEK293 cell membranes at 1 uM after 90 mins relative to control. The gist of the method:
as §1

Series [15] addresses T4, Adenosine receptor A3 (Homo sapiens) (UniProt P0DMS8).
T4 sequence (whole entry): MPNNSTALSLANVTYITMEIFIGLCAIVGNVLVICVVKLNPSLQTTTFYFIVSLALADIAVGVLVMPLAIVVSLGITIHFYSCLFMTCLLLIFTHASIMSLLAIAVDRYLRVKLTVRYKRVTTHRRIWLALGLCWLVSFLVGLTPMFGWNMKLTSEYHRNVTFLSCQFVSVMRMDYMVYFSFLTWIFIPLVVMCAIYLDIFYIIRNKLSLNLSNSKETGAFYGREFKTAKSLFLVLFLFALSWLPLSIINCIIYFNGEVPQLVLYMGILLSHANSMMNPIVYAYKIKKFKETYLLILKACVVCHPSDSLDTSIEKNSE
The experiment in a line: Displacement of [3H]HEMADO from human adenosine A3 receptor expressed in HEK293 cell membranes at 1 uM after 90 mins relative to control. The procedure, abridged:
as §1

For the next series, the target named is CYP2C19 (Homo sapiens, UniProt P33261). The experiment in a line: Inhibition of CYP2C19 (unknown origin) at 5 uM relative to control. It counts as ADME.
Chain of CYP2C19 (P33261 whole entry): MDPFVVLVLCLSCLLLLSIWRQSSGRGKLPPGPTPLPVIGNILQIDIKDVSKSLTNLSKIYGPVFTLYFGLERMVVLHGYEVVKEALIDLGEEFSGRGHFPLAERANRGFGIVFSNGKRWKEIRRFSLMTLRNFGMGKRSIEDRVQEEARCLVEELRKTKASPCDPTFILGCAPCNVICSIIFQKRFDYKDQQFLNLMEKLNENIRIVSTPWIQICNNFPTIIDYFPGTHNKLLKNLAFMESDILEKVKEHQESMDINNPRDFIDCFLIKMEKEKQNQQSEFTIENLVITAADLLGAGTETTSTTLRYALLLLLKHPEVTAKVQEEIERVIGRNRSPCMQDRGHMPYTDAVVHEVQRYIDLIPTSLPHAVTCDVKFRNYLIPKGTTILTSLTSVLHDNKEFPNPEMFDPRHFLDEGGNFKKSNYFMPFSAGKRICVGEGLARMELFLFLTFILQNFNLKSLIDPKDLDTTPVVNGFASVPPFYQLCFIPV
Series [16] is described as follows: Drug metabolism assessed as hydroxylation at N-1 propyl by metabolic soft spot analysis. Format: physicochemical.
Series [17] is described as follows: Drug metabolism assessed as hydroxylation at C-8 cyclopentyl by metabolic soft spot analysis. It counts as physicochemical.
The target in the next series is T5, Adenosine receptor A3 (Homo sapiens, UniProt P0DMS8).
T5 sequence (P0DMS8 whole entry): T4 sequence (whole entry)
The experiment in a line: Displacement of [3H]HEMADO from human adenosine A3 receptor expressed in HEK293 cell membranes after 90 mins. The procedure, abridged:
as §1

Series [18] in a line: Ratio of drug level in Wistar rat brain to plasma at 5 mg/kg, po via gavage measured at 2 hrs post dose by LC-Ms/MS analysis. Format: ADME, organism-based. To be noted: read-out: BPR. The gist of the method:
as §3

The next series deals with Rattus norvegicus. The experiment in a line: Effect on serum K+ level in Wistar rat at 3 to 30 mg/kg, po via gavage. Format: ADME, organism-based. To be noted: in vivo.

Calls of active or inactive are those of the source. The calls are words filed in the database; no cut-off is given here. A value given as a limit tells only on which side of the number the result lay.

Chain of Adenosine receptor A2a (P29274 whole entry): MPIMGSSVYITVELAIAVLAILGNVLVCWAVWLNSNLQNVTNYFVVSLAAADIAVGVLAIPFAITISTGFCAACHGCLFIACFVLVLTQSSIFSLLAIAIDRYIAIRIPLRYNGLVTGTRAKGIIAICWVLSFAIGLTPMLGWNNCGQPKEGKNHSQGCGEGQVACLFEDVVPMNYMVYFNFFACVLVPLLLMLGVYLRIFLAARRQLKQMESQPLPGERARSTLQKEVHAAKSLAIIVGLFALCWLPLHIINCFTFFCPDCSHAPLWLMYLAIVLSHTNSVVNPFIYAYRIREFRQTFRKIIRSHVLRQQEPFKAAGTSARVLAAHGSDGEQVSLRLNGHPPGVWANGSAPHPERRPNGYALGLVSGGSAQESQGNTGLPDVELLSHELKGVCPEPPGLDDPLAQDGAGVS

For the compound `CCCn1c(-c2cccc(OC)c2)nc2nc(C3CCCC3)[nH]c2c1=O`, the affinity on Adenosine receptor A2b, expressed as Ki, was 1.1 µM. For the same compound, in [1], the remaining at 0.5 h is 97%. Further, the inhibition at 5 µM against hERG (KCNH2) [2] amounted to 9%; at CYP2C9 it was 7%. This compound displayed an inhibition at 25 µM on hERG (KCNH2) [3] of 72%. Besides, the fraction unbound at 5 µM in series [4] was 0.05. Besides, in series [5], the highest level (Cmax) was 1740 nM. In addition, the Tmax in [6] came to 18 min. Moreover, in series [7], the AUC(0-t) is 1.6 µM·h. Further, the concentration at 1 h in series [8] stood at 670 nM; in series [11] it was 10 ng/g. Also, the concentration at 2 h amounted to 540 nM in [9] and 10 ng/g in series [12]. Further, the concentration at 4 h in [10] was 40 nM; in series [13], 10 ng/g.

Consider `CCCn1c(Oc2cccnc2C)nc2nc(C3CCCC3)[nH]c2c1=O`, for which the inhibition in series [14] turned out to be 49%; at Adenosine receptor A2a it was 33%; in [15] it was 35%. The remaining at 0.5 h in series [1] came out at 79%. Further, the figures for the inhibition at 5 µM against CYP2C9 and against CYP2C19 were 4% and 10%, respectively. Also, the Drug metabolism entry in [16] and in series [17] was “Metabolite_Detected” throughout.

With `CCCn1c(Oc2ccc(F)c(F)c2)nc2nc(C3CCCC3)[nH]c2c1=O`, the IC50 at Adenosine receptor A2b and on Adenosine receptor A3 was greater than 10 µM throughout. This compound displayed a Ki at Adenosine receptor A2b greater than 10 µM. The inhibition entry on Adenosine receptor A2a was “inactive”. Further, the remaining at 0.5 h in series [1] turned out to be 82%. The figures for the inhibition at 5 µM at hERG (KCNH2) [2] and against CYP2C19 were 2% and 0%, respectively. On hERG (KCNH2) [3], the inhibition at 25 µM is 4%. Besides, in series [4], the fraction unbound at 5 µM was 0.01. For the same compound, the Cmax in series [5] turned out to be 9710 nM. In series [6], the Tmax worked out at 97.8 min. Also, the AUC(0-t) in series [7] is 3.19 µM·h. Moreover, the concentration at 1 h in [8] was determined as 1640 nM; in [11], 90 nM. In addition, the figures for the concentration at 2 h in [9] and in series [12] were 940 nM and 50 nM, respectively. Also, the concentration at 4 h in series [10] was 1810 nM; in series [13], 80 nM. For the same compound, in series [18], the Kp at 2 h amounted to 0.05. For the same compound, the Activity entry in the series on Rattus norvegicus is “Non-Toxic”.

What is called Ki is the equilibrium dissociation constant of an inhibitor or competing ligand from its target. Higher therefore signals a looser hold on the target. The inhibition is the drop in the measured response relative to a control, in per cent. What is called Cmax is the maximum level reached in the sampled fluid or tissue. The term Tmax denotes the time from dosing to the highest level. As usually defined, the AUC(0-t) is the area under the concentration-time curve up to a stated or last time point. Low values mean low exposure, high ones high exposure. What is called IC50 is the concentration that gives 50% inhibition. Read a low IC50 as greater potency.
